Data reported in ChEMBL document CHEMBL1123394, “Systematic synthesis and biological evaluation of alpha- and beta-D-xylofuranosyl nucleosides of the five naturally occurring bases in nucleic acids and related analogues” (J Med Chem, 1986).

system: Vero; test: Concentration required for microscopically detectable alteration of the normal cell morphology in Vero B cells.; assay type: functional; details: Chlorocebus sabaeus
Outline: (§1)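 Host-cell morphology inspected microscopically for detectable alteration, with compounds in growth medium at up to 200 or 400 μg/mL.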

Row | Compound | MCC [µg/mL]
1 | O=c1ccn(C2O[C@H](CO)[C@H](O)[C@H]2O)c(=O)[nH]1 (stereo partly specified) | > 400
2 | NC(=O)c1ncn([C@H]2O[C@H](CO)[C@H](O)[C@H]2O)c1N | > 400
3 | Nc1nc(O)c2c(n1)[nH]c[n+]2C1O[C@H](CO)[C@H](O)[C@H]1O (stereo partly specified) | 400
4 | Nc1nccc2c1ncn2[C@@H]1C[C@H](CO)[C@@H](O)[C@H]1O [3-DEAZAARISTEROMYCIN A] | ≥ 400

system: Vero; test: Antiviral activity was measured against Parainfluenza virus-3 in african green monkey kidney (Vero B) cells.; assay type: functional; details: Chlorocebus sabaeus
Outline: (§2)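 Inhibition of virus-induced cytopathogenicity scored in cell culture monolayers. Test compounds dissolved in growth medium at 100, 10, or 1 μg/mL or less.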

Row | Compound | MCC [µg/mL]
5 | O=c1ccn(C2O[C@H](CO)[C@H](O)[C@H]2O)c(=O)[nH]1 (stereo partly specified) | > 400
6 | NC(=O)c1ncn([C@H]2O[C@H](CO)[C@H](O)[C@H]2O)c1N | > 400
7 | Nc1nc(O)c2c(n1)[nH]c[n+]2C1O[C@H](CO)[C@H](O)[C@H]1O (stereo partly specified) | > 200
8 | Nc1nccc2c1ncn2[C@@H]1C[C@H](CO)[C@@H](O)[C@H]1O [3-DEAZAARISTEROMYCIN A] | 0.2

system: WI-38; test: Concentration required for microscopically detectable alteration of the normal cell morphology in Wi-38 cells.; assay type: functional; details: Homo sapiens; outline: as §1

Row | Compound | MCC [µg/mL]
9 | O=c1ccn(C2O[C@H](CO)[C@H](O)[C@H]2O)c(=O)[nH]1 (stereo partly specified) | > 400
10 | NC(=O)c1ncn([C@H]2O[C@H](CO)[C@H](O)[C@H]2O)c1N | > 400
11 | Nc1nc(O)c2c(n1)[nH]c[n+]2C1O[C@H](CO)[C@H](O)[C@H]1O (stereo partly specified) | > 400
12 | Nc1nccc2c1ncn2[C@@H]1C[C@H](CO)[C@@H](O)[C@H]1O [3-DEAZAARISTEROMYCIN A] | > 400

system: WI-38; test: Antiviral activity was measured against Rhino virus-9 in human diploid (WI-38) cells.; assay type: functional; details: not given; outline: as §2

Row | Compound | MCC [µg/mL]
13 | O=c1ccn(C2O[C@H](CO)[C@H](O)[C@H]2O)c(=O)[nH]1 (stereo partly specified) | > 400
14 | NC(=O)c1ncn([C@H]2O[C@H](CO)[C@H](O)[C@H]2O)c1N | > 400
15 | Nc1nc(O)c2c(n1)[nH]c[n+]2C1O[C@H](CO)[C@H](O)[C@H]1O (stereo partly specified) | > 200
16 | Nc1nccc2c1ncn2[C@@H]1C[C@H](CO)[C@@H](O)[C@H]1O [3-DEAZAARISTEROMYCIN A] | > 400

system: not listed separately; test: Antiviral activity was measured against vaccinia virus in rabbit kidney cells.; assay type: functional; details: Oryctolagus cuniculus
Outline: (§3)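 Inhibition of virus-induced cytopathogenicity in cell culture. Compounds were dissolved in growth medium at 100, 10 or 1 μg/mL or less.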

Row | Compound | MCC [µg/mL]
17 | Nc1nccc2c1ncn2[C@@H]1C[C@H](CO)[C@@H](O)[C@H]1O [3-DEAZAARISTEROMYCIN A] | 2

system: not listed separately; test: Antiviral activity was measured against Herpes simplex virus (HSV-1 KOS) in rabbit kidney cells.; assay type: functional; details: Oryctolagus cuniculus; outline: as §3

Row | Compound | MCC [µg/mL]
18 | O=c1ccn(C2O[C@H](CO)[C@H](O)[C@H]2O)c(=O)[nH]1 (stereo partly specified) | 300
19 | NC(=O)c1ncn([C@H]2O[C@H](CO)[C@H](O)[C@H]2O)c1N | > 400
20 | Nc1nc(O)c2c(n1)[nH]c[n+]2C1O[C@H](CO)[C@H](O)[C@H]1O (stereo partly specified) | > 400
21 | Nc1nccc2c1ncn2[C@@H]1C[C@H](CO)[C@@H](O)[C@H]1O [3-DEAZAARISTEROMYCIN A] | > 400

system: Vero; test: Antiviral activity was measured against Reo virus-1 in african green monkey kidney (Vero B) cells.; assay type: functional; details: Chlorocebus sabaeus; outline: as §2

Row | Compound | MCC [µg/mL]
22 | O=c1ccn(C2O[C@H](CO)[C@H](O)[C@H]2O)c(=O)[nH]1 (stereo partly specified) | > 400
23 | NC(=O)c1ncn([C@H]2O[C@H](CO)[C@H](O)[C@H]2O)c1N | > 400
24 | Nc1nc(O)c2c(n1)[nH]c[n+]2C1O[C@H](CO)[C@H](O)[C@H]1O (stereo partly specified) | > 200
25 | Nc1nccc2c1ncn2[C@@H]1C[C@H](CO)[C@@H](O)[C@H]1O [3-DEAZAARISTEROMYCIN A] | 2

system: not listed separately; test: Antiviral activity was measured against Herpes simplex virus (HSV-2 G) in rabbit kidney cells.; assay type: functional; details: Oryctolagus cuniculus; outline: as §2

Row | Compound | MCC [µg/mL]
26 | O=c1ccn(C2O[C@H](CO)[C@H](O)[C@H]2O)c(=O)[nH]1 (stereo partly specified) | 300
27 | NC(=O)c1ncn([C@H]2O[C@H](CO)[C@H](O)[C@H]2O)c1N | > 400
28 | Nc1nc(O)c2c(n1)[nH]c[n+]2C1O[C@H](CO)[C@H](O)[C@H]1O (stereo partly specified) | > 400
29 | Nc1nccc2c1ncn2[C@@H]1C[C@H](CO)[C@@H](O)[C@H]1O [3-DEAZAARISTEROMYCIN A] | > 400

system: HeLa; test: Antiviral activity was measured against vesicular stomatitis virus in HeLa cells.; assay type: functional; details: Homo sapiens; outline: as §3

Row | Compound | MCC [µg/mL]
30 | Nc1nccc2c1ncn2[C@@H]1C[C@H](CO)[C@@H](O)[C@H]1O [3-DEAZAARISTEROMYCIN A] | 2

system: not listed separately; test: Concentration required for microscopically detectable alteration of the normal cell morphology in PRK cells.; assay type: functional; details: Oryctolagus cuniculus; outline: as §1

Row | Compound | MCC [µg/mL]
31 | O=c1ccn(C2O[C@H](CO)[C@H](O)[C@H]2O)c(=O)[nH]1 (stereo partly specified) | > 400
32 | NC(=O)c1ncn([C@H]2O[C@H](CO)[C@H](O)[C@H]2O)c1N | > 400
33 | Nc1nc(O)c2c(n1)[nH]c[n+]2C1O[C@H](CO)[C@H](O)[C@H]1O (stereo partly specified) | > 400
34 | Nc1nccc2c1ncn2[C@@H]1C[C@H](CO)[C@@H](O)[C@H]1O [3-DEAZAARISTEROMYCIN A] | > 400

system: WI-38; test: Antiviral activity was measured against Rhino virus-1A in human diploid (WI-38) cells.; assay type: functional; details: not given; outline: as §2

Row | Compound | MCC [µg/mL]
35 | O=c1ccn(C2O[C@H](CO)[C@H](O)[C@H]2O)c(=O)[nH]1 (stereo partly specified) | > 400
36 | NC(=O)c1ncn([C@H]2O[C@H](CO)[C@H](O)[C@H]2O)c1N | > 400
37 | Nc1nc(O)c2c(n1)[nH]c[n+]2C1O[C@H](CO)[C@H](O)[C@H]1O (stereo partly specified) | > 200
38 | Nc1nccc2c1ncn2[C@@H]1C[C@H](CO)[C@@H](O)[C@H]1O [3-DEAZAARISTEROMYCIN A] | > 400

system: Vero; test: Antiviral activity was measured against forest virus in african green monkey kidney (Vero B) cells.; assay type: functional; details: Chlorocebus sabaeus; outline: as §2

Row | Compound | MCC [µg/mL]
39 | O=c1ccn(C2O[C@H](CO)[C@H](O)[C@H]2O)c(=O)[nH]1 (stereo partly specified) | > 400
40 | NC(=O)c1ncn([C@H]2O[C@H](CO)[C@H](O)[C@H]2O)c1N | > 400
41 | Nc1nc(O)c2c(n1)[nH]c[n+]2C1O[C@H](CO)[C@H](O)[C@H]1O (stereo partly specified) | > 200
42 | Nc1nccc2c1ncn2[C@@H]1C[C@H](CO)[C@@H](O)[C@H]1O [3-DEAZAARISTEROMYCIN A] | > 400

system: HeLa; test: Concentration required for microscopically detectable alteration of the normal cell morphology in HeLa cells.; assay type: functional; details: Homo sapiens; outline: as §1

Row | Compound | MCC [µg/mL]
43 | O=c1ccn(C2O[C@H](CO)[C@H](O)[C@H]2O)c(=O)[nH]1 (stereo partly specified) | > 400
44 | NC(=O)c1ncn([C@H]2O[C@H](CO)[C@H](O)[C@H]2O)c1N | > 400
45 | Nc1nc(O)c2c(n1)[nH]c[n+]2C1O[C@H](CO)[C@H](O)[C@H]1O (stereo partly specified) | > 400
46 | Nc1nccc2c1ncn2[C@@H]1C[C@H](CO)[C@@H](O)[C@H]1O [3-DEAZAARISTEROMYCIN A] | ≥ 400

system: not listed separately; test: Antiviral activity was measured against vesicular stomatitis virus in rabbit kidney cells.; assay type: functional; details: Oryctolagus cuniculus; outline: as §3

Row | Compound | MCC [µg/mL]
47 | O=c1ccn(C2O[C@H](CO)[C@H](O)[C@H]2O)c(=O)[nH]1 (stereo partly specified) | > 200
48 | Nc1nccc2c1ncn2[C@@H]1C[C@H](CO)[C@@H](O)[C@H]1O [3-DEAZAARISTEROMYCIN A] | 0.7

system: Vero; test: Antiviral activity was measured against Sindbis virus in african green monkey kidney (Vero B) cells.; assay type: functional; details: Chlorocebus sabaeus; outline: as §2

Row | Compound | MCC [µg/mL]
49 | O=c1ccn(C2O[C@H](CO)[C@H](O)[C@H]2O)c(=O)[nH]1 (stereo partly specified) | > 400
50 | NC(=O)c1ncn([C@H]2O[C@H](CO)[C@H](O)[C@H]2O)c1N | > 400
51 | Nc1nc(O)c2c(n1)[nH]c[n+]2C1O[C@H](CO)[C@H](O)[C@H]1O (stereo partly specified) | > 200
52 | Nc1nccc2c1ncn2[C@@H]1C[C@H](CO)[C@@H](O)[C@H]1O [3-DEAZAARISTEROMYCIN A] | > 400

system: Vero; test: Antiviral activity was measured against Coxsackie virus B4 in african green monkey kidney (Vero B) cells.; assay type: functional; details: Chlorocebus sabaeus; outline: as §2

Row | Compound | MCC [µg/mL]
53 | O=c1ccn(C2O[C@H](CO)[C@H](O)[C@H]2O)c(=O)[nH]1 (stereo partly specified) | > 400
54 | NC(=O)c1ncn([C@H]2O[C@H](CO)[C@H](O)[C@H]2O)c1N | > 300
55 | Nc1nc(O)c2c(n1)[nH]c[n+]2C1O[C@H](CO)[C@H](O)[C@H]1O (stereo partly specified) | > 200
56 | Nc1nccc2c1ncn2[C@@H]1C[C@H](CO)[C@@H](O)[C@H]1O [3-DEAZAARISTEROMYCIN A] | 0.7

system: not listed separately; test: Antiviral activity was measured against Vaccinia virus in rabbit kidney cells.; assay type: functional; details: Oryctolagus cuniculus; outline: as §3

Row | Compound | MCC [µg/mL]
57 | O=c1ccn(C2O[C@H](CO)[C@H](O)[C@H]2O)c(=O)[nH]1 (stereo partly specified) | 150

system: HeLa; test: Antiviral activity was measured against Coxsackie virus B4 in HeLa cells.; assay type: functional; details: Homo sapiens; outline: as §3

Row | Compound | MCC [µg/mL]
58 | O=c1ccn(C2O[C@H](CO)[C@H](O)[C@H]2O)c(=O)[nH]1 (stereo partly specified) | > 400
59 | NC(=O)c1ncn([C@H]2O[C@H](CO)[C@H](O)[C@H]2O)c1N | > 400
60 | Nc1nc(O)c2c(n1)[nH]c[n+]2C1O[C@H](CO)[C@H](O)[C@H]1O (stereo partly specified) | > 400
61 | Nc1nccc2c1ncn2[C@@H]1C[C@H](CO)[C@@H](O)[C@H]1O [3-DEAZAARISTEROMYCIN A] | > 400
